These results are taken from article PMC5094435 (Saudi Pharmaceutical Journal : SPJ, 2015).

≈ marks a conversion by molar mass, not a printed value. Where “and” joins values, the source holds several entries; their conditions need not be identical. Equal values may be shown once.

Data set [1] relates to Escherichia coli (MTCC 1652). The experiment in a line: Antibacterial activity. Type of data set: cell-based. The note with it: Escherichia coli, MTCC1652, read-out: MIC, E. coli. In outline:
(§1)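 Screened by a standard method against S. aureus MTCC 96, B. subtilis MTCC 121, E. coli MTCC 1652 and P. aeruginosa MTCC 741. Ciprofloxacin was the reference antibiotic. Only compounds active at 100 μg/mL went on to MIC determination.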

The test system of data set [2] is Pseudomonas aeruginosa (MTCC 741). The experiment in a line: Antibacterial activity. The note with it: Pseudomonas aeruginosa, MTCC741, read-out: MIC, P. aeruginosa. Type of data set: cell-based. Summed up:
as §1

Another data set concerns Aspergillus niger. The experiment in a line: Antifungal activity. Type of data set: cell-based. The conditions noted are these: read-out: MIC, A. niger. In outline: (§2)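 Run by the poison food technique against Aspergillus niger and Aspergillus flavus. Fluconazole was the reference drug.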
Data set [3] concerns Staphylococcus aureus (MTCC 96). The experiment in a line: Antibacterial activity. The conditions noted are these: MTCC96, read-out: MIC, S. aureus. Type of data set: cell-based. In outline: as §1
For data set [4], the system named is acetic acid induced writhing. The experiment in a line: Peripheral analgesic activity, acetic acid induced writhing method. Type of data set: in vivo, Swiss Albino mice. The note with it: mice; for Peripheral analgesic activity (writhing test) No. of writhing: mean ± SEM; for Peripheral analgesic activity (writhing test) % Protection: vs control group. Summed up: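 Writhing was induced with aqueous acetic acid in Swiss albino mice (20–30 g) of either sex, six per group. % Protection = (Wc − Wt)/Wc × 100, where Wc and Wt are the mean writhing counts of the control and test groups.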

The test system of data set [5] is Bacillus subtilis (MTCC 121). The experiment in a line: Antibacterial activity. The note with it: MTCC121, read-out: MIC, B. subtilis. Type of data set: cell-based. In outline:
as §1

In data set [6] the test system is tail immersion (hot water 55 °C). The experiment in a line: Central analgesic activity, tail immersion method. Type of data set: in vivo, Swiss albino mice. The note with it: mice, mean ± SEM; for Central analgesic activity [tail immersion (reaction time in min)] 1 h: 1 h after the dosing; for Central analgesic activity [tail immersion (reaction time in min)] 2 h: 2 h after the dosing. Summed up:
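Used the same mice from the writhing test after a washout period. Each mouse was held in a restrainer and the protruding tail (up to 5 cm) was dipped in 55 °C water. Withdrawal time was recorded as reaction time at 1 h and 2 h post-dose. Data are mean ± SEM, analysed by ANOVA followed by Dunnett's t test.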

Data set [7] concerns carrageenan induced edema. The experiment in a line: Anti-inflammatory activity, carrageenan induced rat paw edema. The conditions noted are these: inhibition of edema, rats. Type of data set: in vivo, Wistar rats. Summed up:
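Used the Winter et al. paw oedema method in Wistar rats of either sex (160–200 g), housed six per cage and acclimatised 48 h. Percent inhibition of oedema was calculated at 1, 2, 3 and 4 h. Diclofenac served as the standard drug.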

Another data set concerns mucosal damage. The experiment in a line: Acute ulcerogenic activity. Type of data set: in vivo, Albino rats. The conditions noted are these: rats, mean ± SEM. Summed up:
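Conducted in Albino rats (160–200 g, housed six per cage, acclimatised 48 h) following Cioli et al. Gastric mucosal damage was scored at the end of the study. Ulcerogenic potential (severity index) came from comparing the mean score of each treated group with that of the control rats.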

The test system of a further data set is Aspergillus flavus. The experiment in a line: Antifungal activity. Type of data set: cell-based. The conditions noted are these: read-out: MIC, A. flavus. Summed up: as §2

As usually defined, the MIC is the least concentration at which growth counts as inhibited. `O=C1OC(c2ccc3ccccc3c2)=CC1=Cc1cc2cc(Cl)ccc2nc1Cl` [Compound 5b, 3-[(2,6-Dichloroquinolin-3-yl)methylene]-5-(naphthalene-2-yl)furan-2(3H)-one]: the MIC in [1] came out at 25 mg/L (≈ 59.8 µM); in data set [2], 50 mg/L (≈ 120 µM); in the data set with Aspergillus niger it was 25 mg/L (≈ 59.8 µM); in data set [3] it was 12.5 mg/L (≈ 29.9 µM); in data set [5] it was 12.5 mg/L (≈ 29.9 µM); in the data set with Aspergillus flavus, 50 mg/L (≈ 120 µM). Further, in data set [4], the “Peripheral analgesic activity (writhing test) No. of writhing” value was found to be 26.2 ± 4.1. Besides, the “Peripheral analgesic activity (writhing test) % Protection” value in data set [4] was found to be 37.61%. Besides, the “Central analgesic activity [tail immersion (reaction time in min)] 1 h” value in [6] was 3.2 ± 0.2^∗ min. For the same molecule, the “Central analgesic activity [tail immersion (reaction time in min)] 2 h” value in [6] turned out to be 4.4 ± 0.5 min. In data set [7], the “% Inhibition ± SEM After 1 h” value is listed as 74 ± 0.18^∗∗ %. The “% Inhibition ± SEM After 2 h” value in data set [7] was 67 ± 0.06^∗∗ %. In addition, the “% Inhibition ± SEM After 3 h” value in data set [7] was 39 ± 0.29%. For the same molecule, the “Ulcerogenic activity (severity index)” value in the data set with mucosal damage is on record as 0.33 ± 0.35^∗.
Consider `O=C1NC(c2ccc3ccccc3c2)=CC1=Cc1cc2cc(Cl)ccc2nc1Cl` [Compound 6b, 3-[(2,6-Dichloroquinolin-3-yl)methylene]-5-(naphthalene-2-yl)-1H-pyrrol-2(3H)-one], for which the MIC turned out to be 50 mg/L (≈ 120 µM) in data set [1]; 50 mg/L (≈ 120 µM) in data set [2]; 12.5 mg/L (≈ 30 µM) in the data set with Aspergillus niger; 6.25 mg/L (≈ 15 µM) in [3]; 6.25 mg/L (≈ 15 µM) in data set [5]; 12.5 mg/L (≈ 30 µM) in the data set on Aspergillus flavus. Besides, the “Peripheral analgesic activity (writhing test) No. of writhing” value in [4] is 13.8 ± 4.4^∗. Further, the “Peripheral analgesic activity (writhing test) % Protection” value in data set [4] was determined as 67.14%. In addition, the “Central analgesic activity [tail immersion (reaction time in min)] 1 h” value in data set [6] was 1.8 ± 0.2 min. For the same molecule, the “Central analgesic activity [tail immersion (reaction time in min)] 2 h” value in data set [6] turned out to be 4.2 ± 0.6 min. Besides, in [7], the “% Inhibition ± SEM After 1 h” value is listed as 62 ± 0.09^∗ %. For the same molecule, the “% Inhibition ± SEM After 2 h” value in [7] is given as 66 ± 0.18^∗∗ %. The “% Inhibition ± SEM After 3 h” value in [7] is given as 53 ± 0.17%. Further, the “Ulcerogenic activity (severity index)” value in the data set with mucosal damage stood at 0.43 ± 0.33.
For the molecule `O=C1C(=Cc2cc3cc(Cl)ccc3nc2Cl)C=C(c2ccc3ccccc3c2)N1Cc1ccccc1` [Compound 7b, 1-Benzyl-3-[(2,6-dichloroquinolin-3-yl)methylene]-5-(naphthalene-2-yl)-1H-pyrrol-2(3H)-one], the MIC is 12.5 mg/L (≈ 24.6 µM) in data set [1]; > 100 mg/L in data set [2]; 50 mg/L (≈ 98.5 µM) in the data set on Aspergillus niger; 25 mg/L (≈ 49.3 µM) in data set [3]; 25 mg/L (≈ 49.3 µM) in [5]; 25 mg/L (≈ 49.3 µM) in the data set with Aspergillus flavus. The “Peripheral analgesic activity (writhing test) No. of writhing” value in data set [4] worked out at 25.4 ± 4.8. The “Peripheral analgesic activity (writhing test) % Protection” value in [4] came out at 39.52%. Besides, in [6], the “Central analgesic activity [tail immersion (reaction time in min)] 1 h” value amounted to 2.4 ± 0.3 min. For the same molecule, the “Central analgesic activity [tail immersion (reaction time in min)] 2 h” value in [6] turned out to be 3.4 ± 0.2 min. Besides, in [7], the “% Inhibition ± SEM After 1 h” value was 84 ± 0.06^∗∗ %. For the same molecule, the “% Inhibition ± SEM After 2 h” value in data set [7] is listed as 74 ± 0.21^∗∗ %. The “% Inhibition ± SEM After 3 h” value in data set [7] is recorded as 70 ± 0.23^∗ %. In the data set with mucosal damage, the “Ulcerogenic activity (severity index)” value was 0.36 ± 0.35^∗.
For `O=C1C(=Cc2cc3cc(Cl)ccc3nc2Cl)C=C(c2ccc(-c3ccccc3)cc2)N1Cc1ccccc1` [Compound 7f, 1-Benzyl-3-[(2,6-dichloroquinolin-3-yl)methylene]-5-(biphenyl-4-yl)-1H-pyrrol-2(3H)-one], the minimum inhibitory concentration (MIC) worked out at 25 mg/L (≈ 46.9 µM) in [1]; 50 mg/L (≈ 93.7 µM) in data set [2]; 25 mg/L (≈ 46.9 µM) in the data set with Aspergillus niger; 12.5 mg/L (≈ 23.4 µM) in [3]; 12.5 mg/L (≈ 23.4 µM) in [5]; 50 mg/L (≈ 93.7 µM) with Aspergillus flavus. The “Peripheral analgesic activity (writhing test) No. of writhing” value in [4] is listed as 12.8 ± 3.8^∗∗. For the same molecule, in [6], the “Central analgesic activity [tail immersion (reaction time in min)] 1 h” value was 3.2 ± 0.2^∗ min. In addition, in [6], the “Central analgesic activity [tail immersion (reaction time in min)] 2 h” value was 6.2 min and 6.2 ± 1.5^∗ min. In addition, the “% Inhibition ± SEM After 1 h” value in [7] was 84 ± 0.12%. Moreover, the “% Inhibition ± SEM After 2 h” value in data set [7] is reported as 74 ± 0.19^∗∗ %. In addition, the “% Inhibition ± SEM After 3 h” value in data set [7] is recorded as 63 ± 0.14^∗ %. Further, the “Ulcerogenic activity (severity index)” value in the data set on mucosal damage stood at 0.53 ± 0.12.
